Experimental data taken from ChEMBL document CHEMBL1629621, “Evaluation of strategies for improving proteolytic resistance of antimicrobial peptides by using variants of EFK17, an internal segment of LL-37” (Antimicrob Agents Chemother, 2009).
Converted amounts (≈) assume the structure as drawn. The source made the active and inactive calls. The calls are words filed in the database; no cut-off is given here. Where a SMILES comes first, the peptide text is derived from it.

Experiments:
[1] = test system: Staphylococcus aureus; assay: Antimicrobial activity against Staphylococcus aureus 2844 after 21 hrs by broth microdilution method; assay type: functional; conditions: Staphylococcus aureus, 2844, 21 h
Outline: (§1)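 Microtiter broth dilution at 37°C for 21 h in DEAE-refined LB medium prepared in 10 mM Tris, pH 7.4. Bacteria were grown overnight in 3% trypticase soy broth, rinsed in Tris and used at about 10^6 CFU/ml. Final peptide was 0.6–80 µM in twofold steps. Growth was read visually as pellet and at OD540. MIC is >95% inhibition with no visible pellet. Two separate experiments.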

[2] = test system: Staphylococcus aureus; assay: Antimicrobial activity against Staphylococcus aureus FDA 486 after 21 hrs by broth microdilution method; assay type: functional; conditions: FDA 486, 21 h; outline: as §1
[3] = test system: Pseudomonas aeruginosa; assay: Antimicrobial activity against Pseudomonas aeruginosa ATCC 27853 after 21 hrs by broth microdilution method; assay type: functional; conditions: ATCC 27853, 21 h; outline: as §1
[4] = test system: Staphylococcus aureus; assay: Antimicrobial activity against Staphylococcus aureus 29213 after 21 hrs by broth microdilution method; assay type: functional; conditions: Staphylococcus aureus, 29213, 21 h; outline: as §1
[5] = Stability of the compound at 136 uM after 4 hrs in presence of […] V8 protease; assay type: ADME
Outline: (§2)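 Peptide at 136 µM was incubated with protease (peptide:enzyme 300:1) for 4 h at 37°C in 10 mM Tris, pH 7.4. The reaction was stopped by boiling in Laemmli buffer, then run on Tris-Tricine 16.5% SDS-PAGE and Coomassie stained. Band densitometry gave the undegraded fraction, normalized to peptide incubated without enzyme. Two separate experiments.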

[6] = Toxicity in human erythrocytes at 6 to 60 uM by hemolysis assay; assay type: cell-based; conditions: erythrocyte
Outline: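 EDTA-treated human erythrocytes were washed and used as a 5% suspension in PBS, pH 7.4. Cells were rotated end-over-end with peptide for 1 h at 37°C, then centrifuged. Hemoglobin was read at 540 nm relative to 2% Triton X-100, with spontaneous leakage as background. Triplicate.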

[7] = test system: HaCaT; assay: Cytotoxicity against human HaCaT assessed at 6 to 60 uM by MTT assay; assay type: cell-based
Outline: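 HaCaT keratinocytes were seeded at 3,000 cells/well, grown to confluence in SFM-BPE-rEGF, and given 6 or 60 µM peptide overnight. MTT was then added for 1 h at 37°C and formazan dissolved in DMSO. Absorbance was read at 550 nm relative to untreated cells, with the 1% Triton X-100 signal as background. Triplicate.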

[8] = test system: Pseudomonas aeruginosa; assay: Antimicrobial activity against Pseudomonas aeruginosa 15159 after 21 hrs by broth microdilution method; assay type: functional; conditions: Pseudomonas aeruginosa, 15159, 21 h; outline: as §1
[9] = test system: Lipid bilayer; assay: Binding affinity to DOPC-cholesterol liposome at 10 to 1000 uM after 45 mins by ellipsometry in presence of NaCl
Outline: (§3)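 Ellipsometry on DOPC-cholesterol bilayers deposited from DDM micelles onto silica. Peptide was added cumulatively in 10 mM Tris, pH 7.4, with 5 mM glucose at 37°C; […] adds 150 mM NaCl. Each step was followed 45 min to saturation. Adsorbed amount was calculated from refractive index and thickness, with dn/dc 0.154 cm3/g. Duplicates.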

[10] = test system: Lipid bilayer; assay: Binding affinity to DOPC-cholesterol liposome at 10 to 1000 uM after 45 mins by ellipsometry; outline: as §3
[11] = Stability of the compound at 136 uM after 4 hrs in presence of human neutrophil elastase; assay type: ADME; outline: as §2
[12] = test system: HaCaT; assay: Cytotoxicity against human HaCaT assessed as LDH release at 6 to 60 uM; assay type: cell-based
Outline: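 HaCaT keratinocytes were seeded at 3,000 cells/well and grown to confluence in serum-free keratinocyte medium with BPE-rEGF. They were exposed overnight to 6 or 60 µM peptide in that medium. LDH release was measured against a 1% Triton X-100 control, with spontaneous release as background. Triplicate.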

[13] = Stability of the compound at 136 uM after 4 hrs in presence of aureolysin; assay type: ADME; outline: as §2
[14] = Stability of the compound at 136 uM after 4 hrs in presence of Pseudomonas aeruginosa elastase; assay type: ADME; outline: as §2
[15] = test system: Lipid bilayer; assay: Induction of DOPC-cholesterol liposome leakage in cell-free system at 0.1 to 1 uM after 45 mins; assay type: functional
Outline: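 Carboxyfluorescein-loaded (100 mM, self-quenching) DOPC-cholesterol 3:2 unilamellar liposomes, about 110 nm, at 10 µM lipid in Tris buffer at 37°C with stirring. Peptide was added at a single concentration per experiment, between 0.01 and 1 µM. After a 10 min baseline, fluorescence increase was followed for 45 min and the limiting leakage level taken.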

[16] = Toxicity in human erythrocytes at 60 uM by hemolysis assay in presence of serum; assay type: cell-based; conditions: erythrocyte

SMILES	MIC [1] [µM]	MIC [2] [µM]	MIC [3] [µM]	MIC [4] [µM]	Stability [5]	Activity [6]	Activity [7]	MIC [8] [µM]	Activity [9]	Activity [10]	Stability [11]	Activity [12]	Stability [13]	Stability [14]	Activity [15]	Activity [16]
CC[C@H](C)[C@H](NC(=O)[C@H](CCCNC(=N)N)NC(=O)[C@H](CCC(N)=O)NC(=O)[C@@H](NC(=O)[C@@H](NC(=O)[C@H](CCCNC(=N)N)NC(=O)[C@H](CCCCN)NC(=O)[C@H](Cc1ccccc1)NC(=O)[C@H](CCC(=O)O)NC(C)=O)[C@@H](C)CC)C(C)C)C(=O)N[C@@H](CCCCN)C(=O)N[C@@H](CC(=O)O)C(=O)N[C@@H](Cc1ccccc1)C(=O)N[C@@H](CC(C)C)C(=O)N[C@@H](CCCNC(=N)N)C(=O)N[C@@H](CC(N)=O)C(=O)N[C@@H](CC(C)C)C(=O)N[C@H](C(N)=O)C(C)C	5 (≈ 11.1 µg/mL)	5 (≈ 11.1 µg/mL)	10 (≈ 22.2 µg/mL)	10 (≈ 22.2 µg/mL)	Unstable	Toxic	Toxic	10 (≈ 22.2 µg/mL)	inactive	Active	Unstable	Toxic	Unstable	Unstable		
CC(C)C[C@H](NC(=O)[C@H](Cc1c[nH]c2ccccc12)NC(=O)[C@H](CC(=O)O)NC(=O)[C@H](CCCCN)NC(=O)[C@H](Cc1c[nH]c2ccccc12)NC(=O)[C@H](CCCNC(=N)N)NC(=O)[C@H](CCC(N)=O)NC(=O)[C@@H](NC(=O)[C@H](Cc1c[nH]c2ccccc12)NC(=O)[C@H](CCCNC(=N)N)NC(=O)[C@H](CCCCN)NC(=O)[C@H](Cc1c[nH]c2ccccc12)NC(=O)[C@@H](N)CCC(=O)O)C(C)C)C(=O)N[C@@H](CCCNC(=N)N)C(=O)N[C@@H](CC(N)=O)C(=O)N[C@@H](CC(C)C)C(=O)N[C@H](C(=O)O)C(C)C (H-EWKRWVQRWKDWLRNLV-OH)	5 (≈ 12 µg/mL)	5 (≈ 12 µg/mL)	10 (≈ 24 µg/mL)	10 (≈ 24 µg/mL)	Stable	Toxic	Toxic	20 (≈ 48 µg/mL)	inactive	Active	Stable	Toxic	Stable	Unstable	Active	
CC[C@H](C)[C@H](NC(=O)[C@H](CCCNC(=N)N)NC(=O)[C@H](CCC(N)=O)NC(=O)[C@@H](NC(=O)[C@H](NC(=O)[C@H](CCCNC(=N)N)NC(=O)[C@H](CCCCN)NC(=O)[C@@H](Cc1ccccc1)NC(=O)[C@@H](N)CCC(=O)O)[C@@H](C)CC)C(C)C)C(=O)N[C@@H](CCCCN)C(=O)N[C@@H](CC(=O)O)C(=O)N[C@H](Cc1ccccc1)C(=O)N[C@@H](CC(C)C)C(=O)N[C@@H](CCCNC(=N)N)C(=O)N[C@@H](CC(N)=O)C(=O)N[C@@H](CC(C)C)C(=O)N[C@H](C(=O)O)C(C)C										Active					Active	
CC(=O)N[C@@H](CCC(=O)O)C(=O)N[C@@H](Cc1c[nH]c2ccccc12)C(=O)N[C@@H](CCCCN)C(=O)N[C@@H](CCCNC(=N)N)C(=O)N[C@@H](Cc1c[nH]c2ccccc12)C(=O)N[C@H](C(=O)N[C@@H](CCC(N)=O)C(=O)N[C@@H](CCCNC(=N)N)C(=O)N[C@@H](Cc1c[nH]c2ccccc12)C(=O)N[C@@H](CCCCN)C(=O)N[C@@H](CC(=O)O)C(=O)N[C@@H](Cc1c[nH]c2ccccc12)C(=O)N[C@@H](CC(C)C)C(=O)N[C@@H](CCCNC(=N)N)C(=O)N[C@@H](CC(N)=O)C(=O)N[C@@H](CC(C)C)C(=O)N[C@H](C(N)=O)C(C)C)C(C)C (Ac-EWKRWVQRWKDWLRNLV-NH2)	5 (≈ 12.2 µg/mL)	5 (≈ 12.2 µg/mL)	10 (≈ 24.4 µg/mL)	10 (≈ 24.4 µg/mL)	Stable			10 (≈ 24.4 µg/mL)			Stable		Stable	Unstable	Active	
CC[C@H](C)[C@H](NC(=O)[C@H](CCCNC(=N)N)NC(=O)[C@H](CCC(N)=O)NC(=O)[C@@H](NC(=O)[C@@H](NC(=O)[C@H](CCCNC(=N)N)NC(=O)[C@H](CCCCN)NC(=O)[C@H](Cc1ccccc1)NC(=O)[C@@H](N)CCC(=O)O)[C@@H](C)CC)C(C)C)C(=O)N[C@@H](CCCCN)C(=O)N[C@@H](CC(=O)O)C(=O)N[C@@H](Cc1ccccc1)C(=O)N[C@@H](CC(C)C)C(=O)N[C@@H](CCCNC(=N)N)C(=O)N[C@@H](CC(N)=O)C(=O)N[C@@H](CC(C)C)C(=O)N[C@H](C(=O)O)C(C)C	20 (≈ 43.5 µg/mL)	40 (≈ 87 µg/mL)	80 (≈ 174 µg/mL)	80 (≈ 174 µg/mL)	Stable			80 (≈ 174 µg/mL)	inactive	Active	Unstable		Unstable	Unstable	Active	Non-toxic
CC[C@H](C)[C@@H](NC(=O)[C@H](CCCNC(=N)N)NC(=O)[C@H](CCC(N)=O)NC(=O)[C@@H](NC(=O)[C@H](NC(=O)[C@H](CCCNC(=N)N)NC(=O)[C@H](CCCCN)NC(=O)[C@@H](Cc1ccccc1)NC(=O)[C@H](CCC(=O)O)NC(C)=O)[C@@H](C)CC)C(C)C)C(=O)N[C@@H](CCCCN)C(=O)N[C@@H](CC(=O)O)C(=O)N[C@H](Cc1ccccc1)C(=O)N[C@@H](CC(C)C)C(=O)N[C@@H](CCCNC(=N)N)C(=O)N[C@@H](CC(N)=O)C(=O)N[C@@H](CC(C)C)C(=O)N[C@H](C(N)=O)C(C)C															Active	
